Only some compounds are listed: those with a hit (about 1.9% of all), similar ones and a draw of the others.
UHRF1 MBD2 ctr: UHRF1 methyl-DNA binding inhibition; Q96T88; UHRF1 binding to methylated oligo, TR-FRET; inhibition, % at 4.4 µM; actives 0.75% (n = 370,000); in the data active = inhibition above about 21%;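 note: UHRF1 SRA domain binding a hemimethylated CpG hairpin DNA probe; 0% = median of test compound wells and 100% = reference inhibitor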
LEDGF integ inh: blocks HIV-1 LEDGF/p75-dependent DNA integration; TR-FRET IN-LEDGF/p75 DNA integration, Eu/Cy5; inhibition, % at 3.7 µM; actives 0.64% (n = 370,000); AID 743269;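 active = inhibition above the screen-wide mean plus 3 SD, cut at about 13% in these data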;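 note: signal is the Cy5 over europium emission ratio at 671 and 618 nm; 0% = plate median of compound wells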
Rin1 Abl inh: human Rin1-Abl interaction inhibition | P00519+Q13671 | TR-FRET Rin1/Abl binding, biochemical | inhibition, % at 7.35 µM | actives 0.4% (n = 360,000) | AID 588664; in the data active = inhibition above about 5%, passing the limit was not always enough
MBD2 inh: MBD2-methylated oligo binding inhibition; AID 686964; inhibition, % at 4.4 µM; actives 0.31% (n = 370,000); TR-FRET, MBD2 binding to methylated oligonucleotide; Q9UBB5; in the data active = inhibition above about 13%
Target sequence (Q9UBB5 whole entry, looked up): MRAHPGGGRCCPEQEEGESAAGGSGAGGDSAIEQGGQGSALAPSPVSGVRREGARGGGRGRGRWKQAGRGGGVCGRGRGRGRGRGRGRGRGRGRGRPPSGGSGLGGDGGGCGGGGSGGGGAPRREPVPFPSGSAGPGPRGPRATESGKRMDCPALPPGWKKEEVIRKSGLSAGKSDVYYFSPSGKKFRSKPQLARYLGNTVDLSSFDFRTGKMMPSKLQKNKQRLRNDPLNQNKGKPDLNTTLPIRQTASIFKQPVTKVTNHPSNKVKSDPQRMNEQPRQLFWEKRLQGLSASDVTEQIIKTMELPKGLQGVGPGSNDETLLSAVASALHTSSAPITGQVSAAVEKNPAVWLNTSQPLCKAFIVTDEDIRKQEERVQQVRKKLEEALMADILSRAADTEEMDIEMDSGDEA
TDP2 inh: blocks human TDP2 phosphodiesterase activity; O95551; recombinant TDP2, T5PNP hydrolysis, p-nitrophenol absorbance 415 nm; inhibition, % at 12.8 µM; actives 0.34% (n = 370,000);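 active = inhibition above the mean of all tested compounds plus 3 SD, set per campaign, cut at about 25% in these data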;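 note: 0% = DMSO with enzyme and 100% = buffer with substrate but no TDP2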
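System – recombinant human TDP2 · Amount – 120 nM TDP2 per well · Buffer or medium – Mg2+-containing Tris-HCl buffer, pH 7.5 · Reagent – T5PNP substrate, 5 mM · Dosing – 12.8 µM single point, 1% DMSO · Incubation – 2 h at 37 °C · Measured by – epi absorbance · Read-out basis – percent inhibition · Benchmarks – high control without enzyme, low control DMSO plus TDP2 · Repeats – singlicate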
IN multimer up: activates HIV-1 integrase multimerization in LEDGF counter-screen; AID 1053131; TR-FRET HIV-1 integrase multimerization, biochemical; actives 17% (n = 2,000); activation, % at 7.7 µM; shares compounds with LEDGF integ inh; in the data active = activation above about 8.9%
TR-FRET interf: optically interferes with TR-FRET readout in LEDGF counter-screen; TR-FRET optical interference counterscreen, HIV-1 IN multimerization; inhibition, % at 7.7 µM; 2,000 tested, under 10 active; shares compounds with LEDGF integ inh;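 active = inhibition above the mean over all tested compounds plus 3 SD, which no compound reached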;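 note: 0% = integrase with antibodies and DMSO and 100% = antibodies without integrase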
LEDGF integ conf: LEDGF/p75-dependent HIV-1 integration inhibition, confirmation | shares compounds with LEDGF integ inh | TR-FRET LEDGF/p75-dependent HIV-1 integration, biochemical | inhibition, % at 3.7 µM | actives 36% (n = 2,000); in the data active = inhibition above about 14%
* marks the source's active call; other numbers are inactive results; · = no result shown.

SMILES | UHRF1 MBD2 ctr | LEDGF integ inh | Rin1 Abl inh | MBD2 inh | TDP2 inh | IN multimer up | TR-FRET interf | LEDGF integ conf
O=Cc1ccc(OCc2cn(CC(=O)c3ccc(O)cc3)nn2)cc1 | 0 | 2 | -4 | -1 | -6 | · | · | ·
CN(C)c1ccc(N=Cc2cccn2C)cc1 | 3 | 22* | -1 | -14 | 25* | 2 | -9 | 10
COc1ccccc1NC(=O)C1=C(C)NC(=O)NC1c1cccc(OC)c1OC (configuration not stated) | -1 | 2 | 2 | -5 | 7 | · | · | ·
CN(C)c1ccc(CNc2nc(-c3ccccc3)nn2S(C)(=O)=O)cc1 | -1 | 1 | 0 | -4 | 0 | · | · | ·
CC(Cc1ccccc1)NC(=O)CN1C(=O)c2ccccc2S1(=O)=O (configuration not stated) | -4 | 82* | -1 | 2 | 3 | 1 | -3 | -5
COc1cccc(C2=NCCc3cc4c(cc32)OCO4)c1OC | 1 | 8 | 1 | -2 | -19 | · | · | ·
O=C(CCCCCN1C(=O)C2C3C=CC(C3)C2C1=O)Nc1ccc2ncccc2c1 (configuration not stated) | -2 | 22* | · | -6 | 4 | 1 | -7 | 3
CCOC(=O)N/N=C/c1ccccc1F | -3 | -1 | 0 | -2 | -3 | · | · | ·
O=[N+]([O-])c1cc2ccccc2c(O)c1O | -5 | 18* | 1 | -16 | 9 | 4 | -20 | 30*
O=C(NNC(=O)C1CCCCC1)c1ccc(Br)cc1 | -2 | 15* | 2 | 3 | -4 | -1 | 4 | -3
c1ccn2c(c1)nc1c2nc2ccccn21 | -6 | 14* | -10 | -7 | -3 | 5 | -17 | 3
COc1cc2c(cc1CNC[C@H]1O[C@@H](n3cnc4c(N)ncnc43)[C@H](O)[C@@H]1O)OCO2 | · | · | 4 | · | · | · | · | ·
COC(=O)C(C)N(C(=O)c1cccc(Cl)c1)c1c(C)cccc1C (configuration not stated) | 0 | 0 | 3 | 0 | -7 | · | · | ·
Cn1c(N)c(S(=O)(=O)N2CCN(c3ccccc3)CC2)c(=O)n(C)c1=O | 3 | 15* | 4 | 5 | 6 | 0 | 0 | -3
CC1CCN(c2c3c(nc4ncnn24)CCCC3)CC1 | -2 | 3 | · | 2 | 7 | · | · | ·
C[C@H](CO)N1C[C@H](C)[C@@H](CN(C)C(=O)Nc2ccc(F)cc2)Oc2cc(Br)ccc2S1(=O)=O | 19 | -3 | 2 | 8 | -2 | · | · | ·
NC(=O)CSc1nc2scc(-c3ccco3)c2c(=O)n1-c1ccccc1 | 3 | 17* | 5 | 1 | -3 | -1 | 3 | 5
C/C=C/C=C/C(=O)[C@@H]1[C@@H]([C@]2(C)OC(=O)C(C)=C2O)[C@H]2/C(=C(O)/C=C/C=C/C)C(=O)[C@]1(C)C(=O)C2(C)O (some centres not stated) | 48* | 45* | 5 | 13 | 9 | 5 | -23 | 78*
Cc1ccc(CNC(=O)/C=C/c2cccs2)cc1 | -4 | 25* | 2 | 1 | -1 | 4 | -14 | -5
CC(C)n1c2ccccc2c2cc([N+](=O)[O-])ccc21 | -3 | 1 | -3 | 6 | 0 | · | · | ·
COc1cccc(=O)c2c(C)n(C)c(C)c12 | 22* | 36* | -2 | 1 | 16 | 6 | -21 | 0
NS(=O)(=O)c1ccc2c(c1)C1C=CCC1C(C1CC=CCC1)N2 (configuration not stated) | 2 | 21* | 3 | 5 | 9 | 2 | -8 | 4
C=CCn1c(Cc2cccs2)nnc1SCC(=O)Nc1ccc(C)cc1 | 1 | 0 | · | 9 | 2 | · | · | ·
CN(C)CC(=O)N[C@@H]1C=C[C@@H](CC(=O)NCCN2CCCCC2)O[C@@H]1CO | 0 | 28* | · | -2 | -4 | -1 | 7 | -5
CC1=NN(c2ccccc2)C(=O)C1N=Nc1cccc(O)c1 (configuration not stated) | -2 | 0 | -1 | -4 | 0 | · | · | ·
SMILES | UHRF1 MBD2 ctr | LEDGF integ inh | Rin1 Abl inh | MBD2 inh | TDP2 inh | IN multimer up | TR-FRET interf | LEDGF integ conf
C[C@@]12CCC=C[C@H]1[C@H](c1ccc3ccccc3c1Br)N(Cc1ccccc1)C2=O | -2 | 3 | -2 | 4 | -8 | · | · | ·
CN(C)CCNc1ccc(-c2nn(C)c(=O)c3ccccc23)cc1[N+](=O)[O-] | -10 | -2 | -5 | -10 | 2 | · | · | ·
COC(=O)[C@@]12CCCCC3=C1N(CCC3)C(=O)[C@H]2CC(=O)NCc1ccc(OC)c(OC)c1 | 0 | 4 | · | -2 | -10 | · | · | ·
CCN(CC)CC(O)COc1ccc2c(c1)c(C(C)=O)c(C)n2-c1ccccc1 (configuration not stated) | 2 | -1 | 2 | -1 | 0 | · | · | ·
CC(C)CNC(=O)CSc1nc2scc(-c3ccccc3)c2c(=O)[nH]1 | -4 | 3 | -1 | -3 | -2 | · | · | ·
COc1ccc(CC(=O)Nc2cc(S(=O)(=O)N3CCCCC3)ccc2OC(C)C)cc1OC | -1 | -4 | 5 | -3 | -5 | · | · | ·
N#C/C(=N\Nc1cc(Cl)cc(Cl)c1)c1nnc2n1CCCCC2 | 3 | 64* | -8 | 6 | 1 | 1 | -7 | 5
Cc1ccc(S(=O)(=O)N2[C@H](CC(=O)c3cccc4ccccc34)OC[C@@H]2C)cc1 | 8 | 14* | · | 7 | -4 | 0 | 1 | -4
N#Cc1ccsc1NC(=O)CN1CCN(c2ccccc2)CC1 | 0 | 1 | -3 | 1 | 4 | · | · | ·
N#CC1=C(N)Oc2cc(O)c(C=Nc3ccccc3)cc2C1c1ccccc1 (configuration not stated) | -1 | 20* | -5 | 2 | 0 | 3 | -15 | 19*
CCC(C)[C@H](NC(=O)[C@H](CC(C)C)NC(=O)OC(C)(C)C)C(=O)N[C@@H](Cc1ccccc1)C(=O)OC (some centres not stated) | 2 | 3 | · | 7 | -6 | · | · | ·
Cc1c(NC(=O)c2cccc(NC(=O)Cc3ccc(F)cc3)c2)c(=O)n(-c2ccccc2)n1C | 0 | 19* | 2 | 1 | -2 | 0 | -2 | -5
C=CCCC[C@H]1OC(=O)[C@H](C)NC(=O)[C@H](C(C)C)NC(=O)[C@@H]2CCCN2C(=O)[C@H](Cc2ccccc2)OC(=O)[C@@H](C(C)C)N(C)C(=O)[C@H](C(C)C)NC(=O)C1(C)C | 18 | 16* | · | 11 | -5 | 0 | -1 | -8
O=C(CSc1nnc(-c2cccnc2)n1-c1ccccc1)Nc1ccc2c(c1)OCCO2 | -2 | 1 | · | -1 | -7 | · | · | ·
O=C1CC(SC(=S)C2CCCC2=O)C(=O)N1 (configuration not stated) | 54* | 24* | 5 | 17* | 15 | 7 | -37 | 22*
COc1cccc(C2c3c(ncn(-c4ccccc4)c3=N)Oc3ccc4ccccc4c32)c1OC (configuration not stated) | 1 | 0 | · | -6 | 2 | · | · | ·

Screening results deposited in PubChem by The Scripps Research Institute Molecular Screening Center.
